Experimental data reported in ChEMBL document CHEMBL1145777 (J Med Chem, 2003).

What was measured:
[1] = target: Kappa-type opioid receptor (Cavia porcellus) (UniProt P41144); assay: Ratio of binding affinity of Opioid receptor kappa 1 to Opioid receptor mu 1 to Opioid receptor delta 1; kappa:mu:delta = 12:38:1
Mu-type opioid receptor [2] = target: Mu-type opioid receptor (Cavia porcellus, UniProt P97266); assay: Binding affinity towards Opioid receptor mu 1 from guinea pig brain using [3H]DAMGO as radioligand
[3] = target: Kappa-type opioid receptor (Cavia porcellus, UniProt P41144); assay: Binding affinity towards Opioid receptor kappa 1 from guinea pig brain using [3H]U-69593 as radioligand
Procedure, shortened: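 Uses 1 nM [3H]U69,593 with guinea pig brain membrane protein (500 µg), 12 concentrations, 50 mM Tris-HCl pH 7.5, 60 min at 25 °C. Nonspecific binding with 10 µM naloxone. Filters pre-soaked in 0.1% polyethylenimine; bound label counted.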

[4] = Binding affinity towards Opioid receptor delta 1 from guinea pig brain using [3H]naltrindole as radioligand
[5] = target: T1, Kappa-type opioid receptor (Homo sapiens, UniProt P41145); assay: (§1) Incorporation of [35S]GTP-gamma-S, into CHO membranes expressing human Opioid receptor kappa 1; format: functional
[6] = target: T1, Kappa-type opioid receptor; assay: as §1; format: functional; remark: listed apart in the source
[7] = target: Kappa-type opioid receptor (Cavia porcellus) (UniProt P41144); assay: Ratio of binding affinity of Opioid receptor kappa 1 to Opioid receptor mu 1 to Opioid receptor delta 1; kappa:mu:delta = 11:7:1
[8] = target: Kappa-type opioid receptor (Cavia porcellus) (UniProt P41144); assay: Ratio of binding affinity of Opioid receptor kappa 1 to Opioid receptor mu 1 to Opioid receptor delta 1; kappa:mu:delta = 9:1:1
Mu-type opioid receptor [9] = target: T2, Mu-type opioid receptor (Homo sapiens, UniProt P35372); assay: Incorporation of [35S]- GTPgammaS into CHO membranes expressing human Opioid receptor mu 1
Mu-type opioid receptor [10] = target: T2, Mu-type opioid receptor; assay: Incorporation of [35S]GTP-gamma-S, into CHO membranes expressing human Opioid receptor mu 1; format: functional
[11] = target: Kappa-type opioid receptor (Cavia porcellus) (UniProt P41144); assay: Ratio of binding affinity of Opioid receptor kappa 1 to Opioid receptor mu 1 to Opioid receptor delta 1; kappa:mu:delta = 150:7:1
[12] = target: Kappa-type opioid receptor (Cavia porcellus) (UniProt P41144); assay: Ratio of binding affinity of Opioid receptor kappa 1 to Opioid receptor mu 1 to Opioid receptor delta 1; kappa:mu:delta = 26:81:1
[13] = target: Kappa-type opioid receptor (Cavia porcellus) (UniProt P41144); assay: Ratio of binding affinity of Opioid receptor kappa 1 to Opioid receptor mu 1 to Opioid receptor delta 1; kappa:mu:delta = 12:4:1
[14] = target: Kappa-type opioid receptor (Cavia porcellus) (UniProt P41144); assay: Ratio of binding affinity of Opioid receptor kappa 1 to Opioid receptor mu 1 to Opioid receptor delta 1; kappa:mu:delta = 9:5:1
[15] = target: Kappa-type opioid receptor (Cavia porcellus) (UniProt P41144); assay: Ratio of binding affinity of Opioid receptor kappa 1 to Opioid receptor mu 1 to Opioid receptor delta 1; kappa:mu:delta = 7:3:1
[16] = target: Kappa-type opioid receptor (Cavia porcellus) (UniProt P41144); assay: Ratio of binding affinity of Opioid receptor kappa 1 to Opioid receptor mu 1 to Opioid receptor delta 1; kappa:mu:delta = 28:12:1
[17] = target: Kappa-type opioid receptor (Cavia porcellus) (UniProt P41144); assay: Ratio of binding affinity of Opioid receptor kappa 1 to Opioid receptor mu 1 to Opioid receptor delta 1; kappa:mu:delta = 15:18:1

Mu-type opioid receptor (Cavia porcellus, UniProt P97266), sequence (P97266 whole entry): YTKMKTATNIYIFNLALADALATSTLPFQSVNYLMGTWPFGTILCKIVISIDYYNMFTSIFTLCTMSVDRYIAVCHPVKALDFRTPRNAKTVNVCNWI
T2 sequence (P35372 whole entry): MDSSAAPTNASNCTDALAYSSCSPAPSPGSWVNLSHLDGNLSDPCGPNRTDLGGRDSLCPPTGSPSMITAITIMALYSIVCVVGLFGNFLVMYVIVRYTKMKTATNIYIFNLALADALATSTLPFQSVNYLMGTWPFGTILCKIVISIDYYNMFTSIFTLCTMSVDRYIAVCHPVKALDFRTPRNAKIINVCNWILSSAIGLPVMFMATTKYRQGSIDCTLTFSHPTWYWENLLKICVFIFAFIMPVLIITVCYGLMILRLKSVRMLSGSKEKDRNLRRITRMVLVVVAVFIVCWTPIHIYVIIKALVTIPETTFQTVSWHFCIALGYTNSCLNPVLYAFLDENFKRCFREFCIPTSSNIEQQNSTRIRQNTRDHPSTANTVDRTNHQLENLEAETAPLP
T1 sequence (P41145 whole entry): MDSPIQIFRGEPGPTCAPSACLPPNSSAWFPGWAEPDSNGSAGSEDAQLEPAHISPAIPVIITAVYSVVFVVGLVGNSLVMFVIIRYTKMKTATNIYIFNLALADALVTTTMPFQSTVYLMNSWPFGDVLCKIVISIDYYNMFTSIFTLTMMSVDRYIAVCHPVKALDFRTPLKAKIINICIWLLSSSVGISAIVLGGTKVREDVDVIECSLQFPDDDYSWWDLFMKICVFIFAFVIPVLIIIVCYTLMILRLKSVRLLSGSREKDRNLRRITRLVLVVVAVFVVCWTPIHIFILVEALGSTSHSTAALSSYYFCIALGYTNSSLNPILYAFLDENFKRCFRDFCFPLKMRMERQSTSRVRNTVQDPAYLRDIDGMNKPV
Kappa-type opioid receptor (Cavia porcellus), sequence (P41144 whole entry): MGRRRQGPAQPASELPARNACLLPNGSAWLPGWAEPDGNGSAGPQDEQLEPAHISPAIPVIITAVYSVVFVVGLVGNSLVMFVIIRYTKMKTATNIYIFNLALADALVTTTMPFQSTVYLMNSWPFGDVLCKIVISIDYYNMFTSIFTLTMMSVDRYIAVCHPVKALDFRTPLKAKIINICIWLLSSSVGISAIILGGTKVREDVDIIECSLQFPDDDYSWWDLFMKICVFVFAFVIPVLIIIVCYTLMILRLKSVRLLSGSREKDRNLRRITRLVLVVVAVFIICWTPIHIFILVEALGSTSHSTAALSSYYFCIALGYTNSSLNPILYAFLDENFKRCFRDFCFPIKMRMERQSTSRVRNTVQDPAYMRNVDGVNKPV
Kappa-type opioid receptor (Cavia porcellus, UniProt P41144), sequence (P41144 whole entry): as above

`C[C@H]1C2Cc3ccc(NCc4ccccc4)cc3[C@@]1(C)CCN2CC1CC1` (stereo in doubt; 25) showed a Ratio [1] of 12.

For `C[C@H]1C2Cc3ccc(Nc4ccccn4)cc3[C@@]1(C)CCN2CC1CC1`, the Ki (Mu-type opioid receptor [2]) was 4.2 nM and the Ki [3] was 9.2 nM.

With `C[C@H]1[C@H]2Cc3ccc(Nc4ccccc4)cc3[C@@]1(C)CCN2CC1CC1` (stereo in doubt; (+)12) the Ki [4] was 270 nM.

Compound `C[C@H]1[C@H]2Cc3ccc(N)cc3[C@@]1(C)CCN2CC1CC1` has an EC50 [5] of 20 nM, a Ki [4] of 12 nM and an Emax [6] of 80%.

`CC(C)Nc1ccc2c(c1)[C@@]1(C)CCN(CC3CC3)C(C2)[C@@H]1C` gave a Ki [4] of 460 nM.

In the case of `C[C@H]1[C@H]2Cc3ccc(Nc4ccccc4)cc3[C@@]1(C)CCN2CC1CC1` (stereo in doubt; 10) [listing 1 of 2 here], the Ratio [7] is reported as 11.

`C[C@H]1C2Cc3ccc(Nc4ccc(N(C)C)cc4)cc3[C@@]1(C)CCN2CC1CC1` showed a Ki (Mu-type opioid receptor [2]) of 70 nM, a Ratio [8] of 9 and a Ki [3] of 8.8 nM.

`CC[C@@]12CCN(CC3CC3)C(C(=O)c3ccc(O)cc31)[C@@H]2C` (single isomer, unassigned; (-)) [ETHYLKETOCYCLAZOCINE] showed an EC50 (Mu-type opioid receptor [9]) of 5.5 nM and a Ki (Mu-type opioid receptor [2]) of 0.73 nM.

For `CC[C@@]12CCN(CC3CC3)C(C(=O)c3ccc(N)cc31)[C@@H]2C` (single isomer, unassigned; (+)) [listing 1 of 2 here], the Ki (Mu-type opioid receptor [2]) was 17 nM and the Ki [3] was 91 nM.

With `C[C@H]1C2C(=O)c3ccc(N)cc3[C@@]1(C)CCN2CC1CC1` the EC50 (Mu-type opioid receptor [9]) was 180 nM, the Ki (Mu-type opioid receptor [2]) was 3.6 nM and the EC50 [5] was 9.7 nM. For the same compound, the Emax (Mu-type opioid receptor [10]) was 80%, the Emax [6] was 70% and the Ki [3] was 0.8 nM.

Work on `CC[C@@]12CCN(CC3CC3)C(C(=O)c3ccc(N)cc31)[C@@H]2C` (stereo in doubt; 44) yielded a Ratio [11] of 150, an Emax (Mu-type opioid receptor [10]) of 60% and an Emax [6] of 100%.

`C[C@H]1C2C(=O)c3ccc(O)cc3[C@@]1(C)CCN2CC1CC1` showed an EC50 (Mu-type opioid receptor [9]) of 21 nM, an EC50 [5] of 3.3 nM and an Emax (Mu-type opioid receptor [10]) of 40%. For the same compound, the Emax [6] was 80% and the Ki [3] was 1 nM.

For `C[C@H]1[C@H]2Cc3ccc(O)cc3[C@]1(C)CCN2CC1CC1` (stereo in doubt; (-)2) [CYCLAZOCINE], the EC50 [5] was 1.2 nM.

With `C[C@H]1[C@H]2Cc3ccc(O)cc3[C@]1(C)CCN2CC1CC1` (stereo in doubt) the Emax [6] was 90%.

`C[C@H]1C2Cc3ccc(N(C)C)cc3[C@@]1(C)CCN2CC1CC1` (stereo in doubt; 30) showed a Ki [4] of 1500 nM.

Compound `C[C@H]1C2Cc3ccc(NCc4ccccc4)cc3[C@@]1(C)CCN2CC1CC1` (single isomer, unassigned; (-)) has a Ratio [12] of 26.

In the case of `C[C@H]1C2Cc3ccc(N4CCCCC4)cc3[C@@]1(C)CCN2CC1CC1`, the Ratio [13] is reported as 12, the Ki (Mu-type opioid receptor [2]) is reported as 95 nM and the Ki [4] is reported as 3600 nM.

Work on `CC[C@@]12CCN(CC3CC3)C(C(=O)c3ccc(N)cc31)[C@@H]2C` (single isomer, unassigned; (+)) [listing 2 of 2 here] yielded a Ratio [14] of 9.

`C[C@H]1[C@H]2Cc3ccc(O)cc3[C@@]1(C)CCN2C[C@@H]1CCCO1` showed a Ki (Mu-type opioid receptor [2]) of 0.17 nM, an EC50 [5] of 4 nM and an Emax [6] of 70%. It also gave a Ki [3] of 0.073 nM.

For `C[C@H]1C2Cc3ccc(Nc4cccnc4)cc3[C@@]1(C)CCN2CC1CC1`, the Ki (Mu-type opioid receptor [2]) was 0.64 nM, the EC50 [5] was 10 nM and the Emax [6] was 90%. For the same compound, the Ki [3] was 0.5 nM.

With `CC[C@@]12CCN(CC3CC3)C(C(=O)c3ccc(N)cc31)[C@@H]2C` (single isomer, unassigned; (-)) the Ratio [15] was 7, the Emax (Mu-type opioid receptor [10]) was 10% and the Emax [6] was 110%.

With `CNc1ccc2c(c1)[C@@]1(C)CCN(CC3CC3)C(C2)[C@@H]1C` the Ki [4] was 470 nM.

Compound `CC[C@@]12CCN(CC3CC3)C(C(=O)c3ccc(O)cc31)[C@@H]2C` (single isomer, unassigned; (-)) has an Emax (Mu-type opioid receptor [10]) of 70% and an Emax [6] of 170%.

With `C[C@H]1C2Cc3ccc(N4CCN(C)CC4)cc3[C@@]1(C)CCN2CC1CC1` the Ratio [16] was 28 and the Ki [4] was 250 nM.

With `C[C@H]1[C@H]2Cc3ccc(Nc4ccccc4)cc3[C@@]1(C)CCN2CC1CC1` (stereo in doubt; 10) [listing 2 of 2 here] the Ki [4] was 9.4 nM.

`C[C@H]1[C@H]2Cc3ccc(Nc4ccccc4)cc3[C@@]1(C)CCN2CC1CC1` gave an EC50 (Mu-type opioid receptor [9]) of 15 nM and an EC50 [5] of 3.8 nM.

`C[C@H]1C2Cc3ccc(NCCc4ccccc4)cc3[C@@]1(C)CCN2CC1CC1` gave a Ratio [17] of 15 and a Ki [4] of 160 nM.
